One assay concerns CCRF-CEM. Nature of the assay: Cytotoxicity was evaluated in CEM cells. The settings on record: Homo sapiens.
Assay [1] has as its system Human immunodeficiency virus 1. Nature of the assay: Evaluated for anti-HIV activity. Format: functional, organism-based. Summed up:
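Human peripheral blood mononuclear (PBM) cells infected with HIV-1; antiviral potency reported as EC50 (μM); AZT run as positive control.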

Another assay has as its system Vero. The experiment in a line: Inhibitory activity was evaluated in Vero cells. It is filed as functional, cell-based. The settings on record: Chlorocebus sabaeus.
Another assay deals with PBMC. The experiment in a line: Cytotoxicity was evaluated in human peripheral blood mononuclear (PBM) cells.
Another assay concerns Hepatitis B virus. Nature of the assay: The EC50 value was measured on hepatitis B virus. It is filed as functional, organism-based. Summed up:
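Anti-HBV activity assayed in 2.2.15 cells; EC50 (μM) reported.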

As usually defined, the IC50 is the concentration that gives 50% inhibition. Higher therefore signals a need for much substance. As a reminder, the EC50 is the concentration giving half of the maximal effect. Read a high EC50 as a need for much substance.

On to `Nc1nc(F)nc2c1ncn2[C@@H]1O[C@@H](CO)C=C1F`, for which the IC50 in the assay with CCRF-CEM, in the assay with Vero and in the assay on PBMC was above 100 µM each time. Moreover, the EC50 in assay [1] is above 100 µM; in the assay on Hepatitis B virus it was above 10 µM.

Regarding `OC[C@H]1C=C(F)[C@H](n2cnc3c(O)ncnc32)O1`, the IC50 in the assay on CCRF-CEM, in the assay with Vero and with PBMC was above 100 µM in each case. The results for the EC50 (in assay [1]; in the assay on Hepatitis B virus) were above 100 µM and above 10 µM, respectively.

Regarding `Nc1ncnc2c1ncn2[C@@H]1O[C@@H](CO)C=C1F`, the IC50 with CCRF-CEM, in the assay on Vero and with PBMC was above 100 µM each time. Besides, the EC50 was 47.6 µM in assay [1] and above 10 µM in the assay on Hepatitis B virus.

As to `Cc1cn([C@@H]2O[C@@H](CO)C=C2F)c(=O)[nH]c1=O`, the IC50 in the assay on CCRF-CEM, with Vero and with PBMC was above 100 µM in each case. Further, the EC50 in assay [1] is above 100 µM; in the assay on Hepatitis B virus, above 10 µM.

Regarding `Nc1nc(Cl)c2ncn([C@@H]3O[C@@H](CO)C=C3F)c2n1`, the IC50 is 28.2 µM in the assay on CCRF-CEM, above 100 µM with Vero and 26.6 µM in the assay with PBMC. Moreover, the EC50 in assay [1] is 14.5 µM; in the assay on Hepatitis B virus it was above 10 µM.

On to `Nc1nc(O)c2ncn([C@@H]3O[C@@H](CO)C=C3F)c2n1`, for which the IC50 in the assay with CCRF-CEM, with Vero and in the assay on PBMC was above 100 µM in each case. For the same molecule, the EC50 is 76.9 µM in assay [1] and above 10 µM in the assay on Hepatitis B virus.

With `Nc1ccn([C@H]2O[C@@H](CO)C=C2F)c(=O)n1`, the IC50 in the assay on CCRF-CEM, in the assay with Vero and in the assay on PBMC was above 100 µM in each case. For the same molecule, the EC50 in assay [1] was determined as 0.51 µM; in the assay with Hepatitis B virus, 0.18 µM.

As to `Nc1ncnc2c1ncn2[C@H]1O[C@@H](CO)C=C1F`, the IC50 in the assay with CCRF-CEM, in the assay with Vero and with PBMC was above 100 µM throughout. The figures for the EC50 (in assay [1]; in the assay on Hepatitis B virus) were 1.5 µM and 1.7 µM, respectively.

`Nc1nc(=O)n([C@H]2O[C@@H](CO)C=C2F)cc1F`: the IC50 in the assay on CCRF-CEM, in the assay on Vero and in the assay on PBMC was above 100 µM throughout. Also, the EC50 in assay [1] was found to be 0.17 µM; with Hepatitis B virus it was 0.225 µM.

With `Nc1ccn([C@@H]2O[C@@H](CO)C=C2F)c(=O)n1`, the IC50 in the assay with CCRF-CEM, with Vero and in the assay on PBMC was above 100 µM throughout. The EC50 in assay [1] is above 100 µM; in the assay with Hepatitis B virus, above 10 µM.

Regarding `Nc1nc(F)nc2c1ncn2[C@H]1O[C@@H](CO)C=C1F`, the IC50 stood at 19.5 µM in the assay with CCRF-CEM, 173 µM with Vero and 25.8 µM with PBMC. In addition, the figures for the concentration giving a half-maximal response (EC50) (in assay [1]; with Hepatitis B virus) were 2.2 µM and above 10 µM, respectively.

For the molecule `O=c1ccn([C@H]2O[C@@H](CO)C=C2F)c(=O)[nH]1`, the IC50 in the assay with CCRF-CEM, with Vero and with PBMC was above 100 µM each time. The EC50 was above 100 µM in assay [1] and above 10 µM in the assay with Hepatitis B virus.

Turning to `Cc1cn([C@H]2O[C@@H](CO)C=C2F)c(=O)[nH]c1=O`, the IC50 in the assay with CCRF-CEM, in the assay on Vero and in the assay on PBMC was above 100 µM in each case. The EC50 was above 100 µM in assay [1] and above 10 µM in the assay on Hepatitis B virus.

Turning to `OC[C@H]1C=C(F)[C@@H](n2cnc3c(O)ncnc32)O1`, the IC50 in the assay with CCRF-CEM, in the assay on Vero and in the assay on PBMC was above 100 µM in each case. In addition, the EC50 in assay [1] is 4.7 µM; in the assay with Hepatitis B virus, above 10 µM.

Regarding `Nc1nc(Cl)c2ncn([C@H]3O[C@@H](CO)C=C3F)c2n1`, the IC50 in the assay with CCRF-CEM, in the assay on Vero and with PBMC was above 100 µM each time. Besides, the EC50 in assay [1] is above 100 µM; with Hepatitis B virus it was above 10 µM.

`Nc1nc(O)c2ncn([C@H]3O[C@@H](CO)C=C3F)c2n1`: the IC50 in the assay on CCRF-CEM, in the assay with Vero and in the assay on PBMC was above 100 µM each time. The results for the EC50 (in assay [1]; in the assay with Hepatitis B virus) were above 100 µM and above 10 µM, respectively.

As to `O=c1ccn([C@@H]2O[C@@H](CO)C=C2F)c(=O)[nH]1`, the IC50 in the assay with CCRF-CEM, with Vero and in the assay on PBMC was above 100 µM each time. The EC50 in assay [1] was above 100 µM; in the assay on Hepatitis B virus it was above 10 µM.

As for `Nc1nc(=O)n([C@@H]2O[C@@H](CO)C=C2F)cc1F`, the IC50 in the assay with CCRF-CEM, in the assay on Vero and with PBMC was above 100 µM in each case. The EC50 in assay [1] was above 100 µM; in the assay on Hepatitis B virus, above 10 µM.

As for `Cc1cn([C@H]2C[C@H](N=[N+]=[N-])[C@@H](CO)O2)c(=O)[nH]c1=O` [ZIDOVUDINE], the IC50 with PBMC was above 100 µM. The molecule further gave an EC50 with Hepatitis B virus above 10 µM.
